Test results published in ChEMBL document CHEMBL1138867, “Design, synthesis, potency, and cytoselectivity of anticancer agents derived by parallel synthesis from alpha-aminosuberic acid” (J Med Chem, 2006).
Calls of active or inactive are those of the source. No cut-off for these calls is given here.

What was measured:
NFF = experiment: Antiproliferative activity against human NFF cells; format: functional, cell-based
Procedure, shortened: (§1)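 Cells cultured in RPMI 1640 with 10% heat-inactivated FCS, 3 mM HEPES, 5% CO2, 37 °C; NFF are primary neonatal foreskin fibroblasts. Cells were seeded at 5 × 10^3/well and left to adhere overnight. They were exposed to compound for 24 h, then the medium was replaced and cells grown a further 72 h. Survival was read by SRB staining at 564 nm, giving IC50.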

MM96L [1] = experiment: Antiproliferative activity against human MM96L cells; format: functional, cell-based; procedure, shortened: as §1
SK-MEL-28 = experiment: Antiproliferative activity against human SK-Mel-28 cells; format: functional, cell-based; procedure, shortened: as §1
A549 [2] = experiment: Antiproliferative activity against human A549 cells; format: functional, cell-based; procedure, shortened: as §1
DU-145 = experiment: Antiproliferative activity against human DU145 cells; format: functional, cell-based; procedure, shortened: as §1
HOP-62 = experiment: Antiproliferative activity against human HOP62 cells; format: functional, cell-based; procedure, shortened: as §1
HT-29 = experiment: Antiproliferative activity against human HT29 cells; format: functional, cell-based; procedure, shortened: as §1
MCF7 = experiment: Antiproliferative activity against human MCF7 cells; format: functional, cell-based; procedure, shortened: as §1
SK-MEL-5 = experiment: Antiproliferative activity against human SK-Mel-5 cells; format: functional, cell-based; procedure, shortened: as §1
[3] = Antiproliferative activity against human H520 cells; format: functional, cell-based; details: NCI-H520; procedure, shortened: as §1
T47D = experiment: Antiproliferative activity against human T-47D cells; format: functional, cell-based; procedure, shortened: as §1
C180-13S = experiment: Antiproliferative activity against human C180-13S cells; format: functional, cell-based; procedure, shortened: as §1
[4] = Antiproliferative activity against human JAM cells; format: functional, cell-based; procedure, shortened: as §1
PC-3 = experiment: Antiproliferative activity against human PC3 cells; format: functional, cell-based; procedure, shortened: as §1
COLO 205 = experiment: Antiproliferative activity against human Colo205 cells; format: functional, cell-based; procedure, shortened: as §1
A549 [5] = experiment: Induction of p21 expression in human A549 cells after 24 hrs; format: functional, cell-based
Procedure, shortened: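 A549 cells were treated 24 h with 0.05, 0.5 or 5 µg/mL compound or vehicle. Lysates were made by sonication in 1% SDS/20% glycerol/10 mM Tris pH 7.4 buffer, and protein was quantified by BCA. Then 30 µg was run on 15% SDS-PAGE and immunoblotted for p21WAF1/Cip1 (1:1000), with GAPD (1:10 000) as reference, using chemiluminescence detection.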

A549 (Homo sapiens) = experiment: Induction of p21 expression in human A549 cells
MM96L [6] = experiment: Effect on cell morphology in human MM96L cells at 3 ug/mL after 24 hrs; format: functional, cell-based

Row | SMILES | IC50 (NFF) [nM] | IC50 (MM96L [1]) [nM] | also measured
1 | O=C(CCCCC[C@H](NC(=O)OCc1ccccc1)C(=O)Nc1cccc2cccnc12)NO | 452 | 43 | IC50 (SK-MEL-28): 146 nM; IC50 (A549 [2]): 248 nM; IC50 (DU-145): 131 nM; IC50 (HOP-62): 226 nM; IC50 (HT-29): 334 nM; IC50 (MCF7): 122 nM; IC50 (SK-MEL-5): 70 nM; IC50 [3]: 118 nM; IC50 (T47D): 93 nM; IC50 (C180-13S): 124 nM; IC50 [4]: 194 nM; IC50 (PC-3): 528 nM; IC50 (COLO 205): 122 nM
2 | O=C(CCCCC[C@H](NC(=O)C12CC3CC(CC(C3)C1)C2)C(=O)NCc1ccccc1)NO | 7130 | 3950 | 
3 | O=C(CCCCC[C@H](NC(=O)c1cc2c(O)cccc2[nH]1)C(=O)NCc1ccccc1)NO | 2210 | 330 | 
4 | O=C(/C=C/c1ccccc1)N[C@@H](CCCCCC(=O)NO)C(=O)Nc1cccc2cccnc12 | 1240 | 21 | IC50 (SK-MEL-28): 37 nM; IC50 (A549 [2]): 73 nM; IC50 (DU-145): 30 nM; IC50 (HOP-62): 65 nM; IC50 (HT-29): 99 nM; IC50 (MCF7): 17 nM; IC50 (SK-MEL-5): 29 nM; IC50 [3]: 27 nM; IC50 (T47D): 20 nM; IC50 (C180-13S): 28 nM; IC50 [4]: 49 nM; IC50 (PC-3): 109 nM; IC50 (COLO 205): 141 nM
5 | O=C(CCCCC[C@H](NC(=O)c1cc2c(Br)cccc2[nH]1)C(=O)NCc1ccccc1)NO | 1940 | 490 | 
6 | O=C(CCCCC[C@H](NC(=O)OCc1ccccc1)C(=O)Nc1ccc(-c2ccccc2)cc1)NO | 2200 | 330 | 
7 | COc1ccc(CCNC(=O)C(CCCCCC(=O)NO)NC(=O)c2ccco2)cc1 (stereo not drawn) | 1300 | 970 | 
8 | O=C(CCCCC[C@H](NC(=O)c1cc2ccccc2[nH]1)C(=O)Nc1cccc2cccnc12)NO | 337 | 21 | Activity (A549 [5]): Active; IC50 (SK-MEL-28): 33 nM; IC50 (A549 [2]): 69 nM; IC50 (DU-145): 22 nM; IC50 (HOP-62): 63 nM; IC50 (HT-29): 79 nM; IC50 (MCF7): 19 nM; IC50 (SK-MEL-5): 18 nM; IC50 [3]: 26 nM; IC50 (T47D): 19 nM; IC50 (C180-13S): 20 nM; IC50 [4]: 48 nM; IC50 (PC-3): 148 nM; IC50 (COLO 205): 102 nM; Activity (A549 (Homo sapiens)): Active
9 | O=C(CCCCC[C@H](NC(=O)c1ccc(C(F)(F)F)cc1)C(=O)Nc1cccc2cccnc12)NO | 696 | 258 | 
10 | O=C(CCCCC[C@H](NC(=O)OCC1c2ccccc2-c2ccccc21)C(=O)NCc1ccccc1)NO | 5370 | 3200 | 
11 | O=C(CCCCC[C@H](NC(=O)c1ccc(Br)cc1)C(=O)NCc1ccccc1)NO | 5860 | 1990 | 
12 | O=C(CCCCCC(NC(=O)c1cccnc1)C(=O)NCc1ccccc1)NO (stereo not drawn) | 24000 | 9500 | 
13 | O=C(CCCCC[C@H](NC(=O)c1ccc(Br)cc1)C(=O)NCc1ccccn1)NO | 2090 | 1150 | 
14 | O=C(CCCCC[C@H](NC(=O)OCc1ccccc1)C(=O)NC1CCCc2ccccc21)NO (stereo partly drawn) | 1700 | 1700 | 
15 | O=C(CCCCC[C@H](NC(=O)c1ccc(Br)cc1)C(=O)Nc1ccc(-c2ccccc2)cc1)NO | 190 | 70 | IC50 (SK-MEL-28): 168 nM; IC50 (A549 [2]): 335 nM; IC50 (DU-145): 149 nM; IC50 (HOP-62): 261 nM; IC50 (HT-29): 307 nM; IC50 (MCF7): 149 nM; IC50 (SK-MEL-5): 102 nM; IC50 [3]: 117 nM; IC50 (T47D): 197 nM; IC50 (C180-13S): 158 nM; IC50 [4]: 182 nM; IC50 (PC-3): 531 nM; IC50 (COLO 205): 272 nM
16 | CN(C)c1ccc(NC(=O)[C@H](CCCCCC(=O)NO)NC(=O)/C=C/c2ccccc2)cc1 | 240 | 160 | 
17 | O=C(CCCCC[C@H](NC(=O)c1cc2ccccc2[nH]1)C(=O)NCc1ccccc1)NO | 1260 | 250 | 
18 | O=C(/C=C/c1c[nH]c2ccccc12)N[C@@H](CCCCCC(=O)NO)C(=O)NCc1ccccc1 | 10400 | 3240 | 
19 | CN(C)c1ccc(C(=O)N[C@@H](CCCCCC(=O)NO)C(=O)NC2(Cc3ccccc3)CCCC2)cc1 | 3000 | 900 | 
20 | O=C(CCCCCC(NC(=O)c1ccc([N+](=O)[O-])cc1)C(=O)NCc1ccccc1)NO (stereo not drawn) | 9000 | 6000 | 
21 | O=C(CCCCC[C@H](NC(=O)c1ccc(Br)cc1)C(=O)NCc1ccncc1)NO | 5240 | 830 | 

Row | SMILES | IC50 (NFF) [nM] | IC50 (MM96L [1]) [nM] | also measured
22 | CN(C)c1ccc(NC(=O)[C@H](CCCCCC(=O)NO)NC(=O)c2ccc(C(F)(F)F)cc2)cc1 | 400 | 220 | 
23 | O=C(CCCCC[C@H](NC(=O)CCCc1c[nH]c2ccccc12)C(=O)NCc1ccccc1)NO | 7030 | 1850 | 
24 | O=C(CCCCC[C@H](NC(=O)c1cc2ccccc2[nH]1)C(=O)NC1(Cc2ccccc2)CCCC1)NO | 1600 | 900 | 
25 | O=C(CCCCC[C@H](NC(=O)Cc1c[nH]c2ccccc12)C(=O)NCc1ccccc1)NO | > 2200 | 330 | 
26 | O=C(CCCCC[C@H](NC(=O)Cc1ccc(-c2ccccc2)cc1)C(=O)NCc1ccccc1)NO | 5130 | 2360 | 
27 | CN(C)c1ccc(C(=O)N[C@H](CCCCCC(=O)NO)C(=O)NCc2ccccc2)cc1 | 1000 | 160 | 
28 | O=C(/C=C/c1ccccc1)N[C@@H](CCCCCC(=O)NO)C(=O)NCc1ccccc1 | 4010 | 460 | 
29 | O=C(CCCCC[C@H](NC(=O)OCc1ccccc1)C(=O)NCc1ccccc1)NO | 1520 | 1520 | 
30 | CC(C)COC(=O)N[C@@H](CCCCCC(=O)NO)C(=O)Nc1cccc2cccnc12 | 81 | 23 | IC50 (SK-MEL-28): 170 nM; IC50 (A549 [2]): 291 nM; IC50 (DU-145): 130 nM; IC50 (HOP-62): 267 nM; IC50 (HT-29): 360 nM; IC50 (MCF7): 138 nM; IC50 (SK-MEL-5): 100 nM; IC50 [3]: 129 nM; IC50 (T47D): 198 nM; IC50 (C180-13S): 149 nM; IC50 [4]: 221 nM; IC50 (PC-3): 651 nM; IC50 (COLO 205): 395 nM
31 | O=C(CCCCC[C@H](NC(=O)c1cccs1)C(=O)NCc1ccccc1)NO | 5200 | 890 | 
32 | O=C(CCCCC[C@H](NC(=O)c1ccc(C(F)(F)F)cc1)C(=O)NCc1ccccc1)NO | 1610 | 660 | 
33 | CN(C)c1ccc(NC(=O)[C@H](CCCCCC(=O)NO)NC(=O)OCc2ccccc2)cc1 | 650 | 610 | 
34 | CN(C)c1ccc(C(=O)N[C@@H](CCCCCC(=O)NO)C(=O)Nc2cccc3cccnc23)cc1 | 570 | 20 | IC50 (SK-MEL-28): 73 nM; IC50 (A549 [2]): 148 nM; IC50 (DU-145): 61 nM; IC50 (HOP-62): 137 nM; IC50 (HT-29): 178 nM; IC50 (MCF7): 35 nM; IC50 (SK-MEL-5): 32 nM; IC50 [3]: 63 nM; IC50 (T47D): 45 nM; IC50 (C180-13S): 65 nM; IC50 [4]: 85 nM; IC50 (PC-3): 220 nM; IC50 (COLO 205): 223 nM
35 | CC(C)CCNC(=O)C(CCCCCC(=O)NO)NC(=O)c1ccco1 (stereo not drawn) | 4400 | 1500 | 
36 | O=C(CCCCCC(NC(=O)c1ccco1)C(=O)NCc1ccccc1)NO (stereo not drawn) | 4600 | 200 | 
37 | CC(C)CCNC(=O)C(CCCCCC(=O)NO)NC(=O)c1cccnc1 (stereo not drawn) | 12000 | 9000 | 
38 | CN(C)c1ccc(C(=O)NC(CCCCCC(=O)NO)C(=O)NC2CCCc3ccccc32)cc1 (stereo not drawn) | 1810 | 300 | 
39 | O=C(CCCCC[C@H](NC(=O)OCc1ccccc1)C(=O)NCc1ccncc1)NO | 23300 | 4320 | 
40 | CN(C)c1ccc(C(=O)N[C@@H](CCCCCC(=O)NO)C(=O)NCc2ccccc2)cc1 | 12000 | 1600 | Activity (MM96L [6]): Active
41 | CN(C)c1ccc(C(=O)N[C@@H](CCCCCC(=O)NO)C(=O)NCc2ccccn2)cc1 | 33000 | 3600 | 
